{
  "source": "ChEMBL document CHEMBL2177000",
  "about": "“Pharmacokinetic optimization of class-selective histone deacetylase inhibitors and identification of associated candidate predictive biomarkers of hepatocellular carcinoma tumor response” (J Med Chem, 2012)",
  "key": {"SMMC-7721": {"tested_on": "SMMC-7721", "test": "Induction of apoptosis in human SMMC-7721 cells assessed as late apoptotic cell level at 5 uM incubated for 48 hrs by FITC/Annexin V staining based flow cytometry (reference value: 6.08%)"}, "Mus musculus [1]": {"tested_on": "Mus musculus", "test": "Toxicity in human Bel7404 cells xenografted BALB/C mouse assessed as body weight loss at 100 mg/kg, po administered every other day for 4 weeks", "conditions": "in vivo, 672 h"}, "HGC-27": {"tested_on": "HGC-27", "format": "functional, Homo sapiens"}, "SK-HEP1": {"tested_on": "SK-HEP1", "format": "functional, Homo sapiens"}, "Mus musculus [2]": {"tested_on": "Mus musculus", "test": "Oral bioavailability in BALB/C mouse at 10 mg/kg by LC-MS/MS method", "format": "ADME, organism-based", "conditions": "in vivo", "summary_of_the_method": "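Bioavailability from single-dose iv (2 mg/kg, 5% DMSO/40% PEG400/55% saline) and oral gavage (10 mg/kg, 0.445% microcrystalline cellulose microsuspension) studies in BALB/C nude mice (N = 16 per arm); plasma at eight (po) or nine (iv) time points, LC-MS/MS, noncompartmental analysis.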"}, "Cytochrome P450 2D6": {"biological_target": "Cytochrome P450 2D6 (Homo sapiens, UniProt P10635)", "sequence (P10635 whole entry)": "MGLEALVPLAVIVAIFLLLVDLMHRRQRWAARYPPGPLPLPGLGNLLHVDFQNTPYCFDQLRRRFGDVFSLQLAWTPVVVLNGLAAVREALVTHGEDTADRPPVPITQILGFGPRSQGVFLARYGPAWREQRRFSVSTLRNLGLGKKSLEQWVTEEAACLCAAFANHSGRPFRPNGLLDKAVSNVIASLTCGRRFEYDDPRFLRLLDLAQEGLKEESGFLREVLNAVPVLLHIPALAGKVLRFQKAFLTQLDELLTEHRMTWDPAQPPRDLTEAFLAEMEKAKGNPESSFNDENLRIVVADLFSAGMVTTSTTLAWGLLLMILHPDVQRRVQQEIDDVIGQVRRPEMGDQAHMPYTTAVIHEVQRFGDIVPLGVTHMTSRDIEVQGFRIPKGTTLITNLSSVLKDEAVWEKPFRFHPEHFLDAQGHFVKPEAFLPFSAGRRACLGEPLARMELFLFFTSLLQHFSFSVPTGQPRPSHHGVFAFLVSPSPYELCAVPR", "test": "Inhibition of CYP2D6 in human liver microsomes in presence of NADPH by LC-MS/MS method", "format": "ADME, Microsome"}, "[3]": {"test": "Clearance in human liver microsomes at 1 uM incubated for 10 mins by LC-MS/MS method", "format": "ADME, Microsome", "summary_of_the_method": "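Liver microsomes (human or mouse, 0.5 mg/mL) in 100 mM potassium phosphate pH 7.4 with 1 μM compound, prewarmed 10 min at 37 °C, started with NADPH (10 mM); stopped at 0, 3, 6, 9, 15, 30 min with ice-cold methanol containing tolbutamide internal standard; LC-MS/MS. Hepatic clearance (mL/min/kg) calculated from intrinsic clearance.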"}, "Mus musculus [4]": {"tested_on": "Mus musculus", "test": "Up-regulation of RASSF1 gene expression in human hepatocellular carcinoma patient tumor xenografted in BALB/C mouse at 100 mg/kg, po administered every other day for 4 weeks by […]", "format": "functional, organism-based", "design": "dose 100 mg/kg", "summary_of_the_method": "(§1)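 Patient HCC tumor fragments (3 × 3 × 3 mm3) implanted subcutaneously in female BALB/c nu/nu mice; at ~200 (150−250) mm3 dosed orally Q2D 100 mpk in 15% Kleptose pH 4.5 tartaric buffer for about four weeks. Tumor RNA (TRIzol, DNase I) run on 22-gene qRT-PCR array, normalized to GAPDH/β-glucuronidase by ΔCt, fold change versus day 0.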"}, "Mus musculus [5]": {"tested_on": "Mus musculus", "test": "Up-regulation of CDH1 gene expression in human hepatocellular carcinoma patient tumor xenografted in BALB/C mouse at 100 mg/kg, po administered every other day for 4 weeks by […]", "format": "functional, organism-based", "design": "dose 100 mg/kg", "summary_of_the_method": "as §1"}, "Mus musculus [6]": {"tested_on": "Mus musculus", "test": "Up-regulation of CACNA1G gene expression in human hepatocellular carcinoma patient tumor xenografted in BALB/C mouse at 100 mg/kg, po administered every other day for 4 weeks by […]", "format": "functional, organism-based", "design": "dose 100 mg/kg", "summary_of_the_method": "as §1"}, "Mus musculus [7]": {"tested_on": "Mus musculus", "test": "Inhibition of Class 1 histone deacetylase in treatment non-responding human hepatocellular carcinoma patient tumor xenografted in BALB/C mouse assessed as induction of histone H3 acetylation at 100 mg/kg, po administered every other day for 4 weeks by immunohistochemistry", "format": "functional, organism-based", "design": "dose 100 mg/kg", "summary_of_the_method": "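Patient-derived HCC xenografts in female nude mice given 100 mpk Q2D PO (15% Kleptose, pH 4.5 tartaric buffer); single dose on last day, tumors harvested 0 to 24 h post-dose. Paraffin sections, citrate pH 6.0 antigen retrieval, anti-Ac-H3 (Lys9) 1:200 overnight 4 °C, HRP/DAB; scored 0−3 independently by two pathologists.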"}, "Mus musculus [8]": {"tested_on": "Mus musculus", "test": "Up-regulation of IGFBP3 gene expression in human hepatocellular carcinoma patient tumor xenografted in BALB/C mouse at 100 mg/kg, po administered every other day for 4 weeks by […]", "format": "functional, organism-based", "design": "dose 100 mg/kg", "summary_of_the_method": "as §1"}, "Mus musculus [9]": {"tested_on": "Mus musculus", "test": "Up-regulation of SDC2 gene expression in human hepatocellular carcinoma patient tumor xenografted in BALB/C mouse at 100 mg/kg, po administered every other day for 4 weeks by […]", "format": "functional, organism-based", "design": "dose 100 mg/kg", "summary_of_the_method": "as §1"}, "Mus musculus [10]": {"tested_on": "Mus musculus", "test": "Up-regulation of HIC1 gene expression in human hepatocellular carcinoma patient tumor xenografted in BALB/C mouse at 100 mg/kg, po administered every other day for 4 weeks by […]", "format": "functional, organism-based", "design": "dose 100 mg/kg", "summary_of_the_method": "as §1"}},
  "note": "Active and inactive are the calls of the source. No cut-off for these calls is given here.",
  "data": [
    {"smiles": "CN1C[C@H](C(=O)Nc2ccc(Cl)cc2)[C@@H](c2ccc(/C=C/C(=O)Nc3ccccc3N)cc2)C1", "note": "[listing 1 of 2 here]", "values": [
      {"measurement": "Activity", "setting": "SMMC-7721", "value": 36.17, "unit": "%"},
      {"measurement": "Activity", "setting": "Mus musculus [1]", "value": "< 10", "unit": "%"},
      {"measurement": "GI90", "setting": "HGC-27", "value": 1, "unit": "µM"},
      {"measurement": "GI90", "setting": "SK-HEP1", "value": 2.5, "unit": "µM"},
      {"measurement": "F", "setting": "Mus musculus [2]", "value": 100, "unit": "%"}
    ]},
    {"smiles": "CN1C[C@H](C(=O)Nc2ccc(Cl)cc2)[C@@H](c2ccc(/C=C/C(=O)Nc3ccccc3N)cc2F)C1", "note": "(racemic)", "values": [
      {"measurement": "IC50", "setting": "Cytochrome P450 2D6", "value": 9, "unit": "µM"},
      {"measurement": "CLhep predicted at 1 µM", "setting": "[3]", "value": 14, "unit": "mL/min/kg"}
    ]},
    {"smiles": "CN1C[C@H](C(=O)Nc2ccc(Cl)cc2)[C@@H](c2ccc(/C=C/C(=O)Nc3ccccc3N)cc2)C1", "note": "[listing 2 of 2 here]", "values": [
      {"measurement": "Activity", "setting": "Mus musculus [4]", "value": "inactive"},
      {"measurement": "Activity", "setting": "Mus musculus [5]", "value": "inactive"},
      {"measurement": "Activity", "setting": "Mus musculus [6]", "value": "Active"},
      {"measurement": "inhibition", "setting": "Mus musculus [7]", "value": "inactive"},
      {"measurement": "Activity", "setting": "Mus musculus [8]", "value": "Active"},
      {"measurement": "Activity", "setting": "Mus musculus [9]", "value": "Active"},
      {"measurement": "Activity", "setting": "Mus musculus [10]", "value": "inactive"}
    ]}
  ]
}
